Consider four compounds from ChEMBL document CHEMBL5705899 (Biochem J, 2014).

Activity calls are given as the source filed them. The rule behind the calls is not given here.

Test [1] has as its system U2OS. Kind of test: Inhibition of PI3K in human U2OS cells expressing FLAG-tagged SGK3 assessed as reduction in AKT phosphorylation T308 residues at 0.01 to 0.5 uM 1 hr by immunoblot analysis. Conditions: dose 0.01-0.5 µM. Type of test: cell-based. An outline of the steps: (§1)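 FLAG-SGK3 U2OS Flp-In cells (doxycycline-induced) treated for 1 h with class I PI3K inhibitor, 0.5 μM or a dose series as indicated. Lysed in phosphatase-inhibitor buffer, clarified at 16000 g for 10 min at 4°C, Bradford-normalized. Akt, PRAS40 and 4EBP1 phosphosites were read by immunoblot, and SGK3 sites on anti-FLAG immunoprecipitates, with ECL film detection.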

The test system of test [2] is U2OS. Kind of test: Inhibition of PI3K in human U2OS cells expressing FLAG-tagged SGK3 assessed as reduction in 4EBP1 phosphorylation S65 residues at 0.01 to 0.5 uM 1 hr by immunoblot analysis. Type of test: cell-based. Conditions: dose 0.01-0.5 µM. An outline of the steps: as §1
(A western blot detects proteins with antibodies after separation by electrophoresis.)

Test [3] concerns U2OS. Kind of test: Inhibition of PI3K in human U2OS cells expressing FLAG-tagged SGK3 assessed as reduction in 4EBP1 phosphorylation T37/T46 residues at 0.01 to 0.5 uM 1 hr by immunoblot analysis. Format: cell-based. Conditions: dose 0.01-0.5 µM. An outline of the steps:
as §1

Test [4] relates to U2OS. Kind of test: Inhibition of PI3K in human U2OS cells expressing FLAG-tagged SGK3 assessed as reduction in AKT phosphorylation S473 residues at 0.01 to 0.5 uM 1 hr by immunoblot analysis. Format: cell-based. Conditions: dose 0.01-0.5 µM. An outline of the steps:
as §1

Test [5] relates to U2OS. Kind of test: Inhibition of PI3K in human U2OS cells expressing FLAG-tagged SGK3 assessed as reduction in PRAS40 phosphorylation T246 residues at 0.01 to 0.5 uM 1 hr by immunoblot analysis. Format: cell-based. The following applies: dose 0.01-0.5 µM. The essentials: as §1
The target in test [6] is T1, 3-phosphoinositide-dependent protein kinase 1 (Homo sapiens) (UniProt O15530).
T1 sequence (whole entry): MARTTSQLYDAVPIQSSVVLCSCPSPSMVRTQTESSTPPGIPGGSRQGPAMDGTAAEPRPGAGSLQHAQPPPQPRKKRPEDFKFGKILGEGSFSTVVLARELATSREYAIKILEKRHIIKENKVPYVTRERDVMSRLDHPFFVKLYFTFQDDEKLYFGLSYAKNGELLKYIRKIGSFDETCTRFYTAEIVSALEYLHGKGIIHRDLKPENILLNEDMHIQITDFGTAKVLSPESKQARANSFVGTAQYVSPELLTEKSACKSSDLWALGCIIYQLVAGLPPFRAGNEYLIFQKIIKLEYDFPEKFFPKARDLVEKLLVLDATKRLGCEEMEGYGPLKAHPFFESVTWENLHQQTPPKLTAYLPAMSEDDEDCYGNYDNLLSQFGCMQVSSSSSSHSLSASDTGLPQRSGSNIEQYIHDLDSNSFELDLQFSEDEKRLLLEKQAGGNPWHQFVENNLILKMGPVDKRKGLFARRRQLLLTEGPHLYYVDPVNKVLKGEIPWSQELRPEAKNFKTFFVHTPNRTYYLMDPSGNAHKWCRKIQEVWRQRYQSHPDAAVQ
Kind of test: Inhibition of PDK1 in human U2OS cells expressing FLAG-tagged SGK3 assessed as reduction in SGK3 activity at 1 uM using cross peptide as substrate incubated for 30 mins in presence of [gamma-32P]-ATP by radioactive assay. Type of test: cell-based. An outline of the steps: (§2)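 U2OS Flp-In cells with doxycycline-induced (0.01 mg/ml, 24 h) full-length SGK3 carrying a C-terminal FLAG tag; treated with 1 μM inhibitor for 1 h. Lysis, anti-FLAG immunoprecipitation, washes (high-salt lysis buffer, lysis buffer, 50 mM Tris pH 7.5/0.1 mM EGTA). IP kinase assay: 30 μM Crosstide, 0.1 mM [γ-32P]ATP, 10 mM Mg acetate, 30 min. Phosphosites then immunoblotted, ECL. Triplicate reactions.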

Test [7] deals with T1, 3-phosphoinositide-dependent protein kinase 1 (Homo sapiens). Kind of test: Inhibition of PDK1 in human U2OS cells expressing FLAG-tagged SGK3 assessed as reduction in SGK3 phosphorylation at T320 residues at 1 uM after 1 hr by immunoblot analysis. Type of test: cell-based. The essentials:
as §2

Test [8] shares this target. Kind of test: Inhibition of PDK1 in human U2OS cells expressing FLAG-tagged SGK3 assessed as reduction in SGK3 phosphorylation at S486 residues at 1 uM after 1 hr by immunoblot analysis. Type of test: cell-based. The essentials:
as §2

In test [9] the test system is U2OS. Kind of test: Inhibition of PI3K in human U2OS cells expressing FLAG-tagged SGK3 assessed as reduction in SGK3 phosphorylation at T320 residues 0.5 uM after 1 to 2 mins by immunoblot analysis. Type of test: cell-based. Conditions: time 1-2 min.
Test [10] deals with U2OS. Kind of test: Inhibition of PI3K in human U2OS cells expressing FLAG-tagged SGK3 assessed as reduction in SGK3 phosphorylation at T320 residues 0.5 uM after 1 hr by immunoblot analysis. Type of test: cell-based. The essentials: as §1
In test [11] the test system is U2OS. Kind of test: Inhibition of PI3K in human U2OS cells expressing FLAG-tagged SGK3 assessed as reduction in 4EBP1 phosphorylation T37/T46 residues at 0.5 uM 1 hr by immunoblot analysis. Format: cell-based. An outline of the steps:
as §1

For test [12], the system named is U2OS. Kind of test: Inhibition of PI3K in human U2OS cells expressing FLAG-tagged SGK3 assessed as reduction in SGK3 phosphorylation at S486 residues 0.5 uM after 1 hr by immunoblot analysis. Format: cell-based. The essentials: as §1
Test [13] has as its system U2OS. Kind of test: Inhibition of PI3K in human U2OS cells expressing FLAG-tagged SGK3 assessed as reduction in SGK3 activity at 0.5 uM using cross peptide as substrate incubated for 1 to 2 mins in presence of [gamma-32P]-ATP by radioactive assay. Format: cell-based. Conditions: time 1-2 min.
For test [14], the target named is Phosphatidylinositol 3-kinase catalytic subunit type 3 (Homo sapiens) (UniProt Q8NEB9). Kind of test: Inhibition of Vps34 in human U2OS cells expressing C-terminal tagged-SGK3 assessed as reduction in SGK3 level in endosome at 0.5 uM incubated for 1 hr by Alexa Fluor 594 staining based fluorescence microscopic analysis. Type of test: subcellular.
Sequence of Phosphatidylinositol 3-kinase catalytic subunit type 3 (Homo sapiens) (Q8NEB9 whole entry): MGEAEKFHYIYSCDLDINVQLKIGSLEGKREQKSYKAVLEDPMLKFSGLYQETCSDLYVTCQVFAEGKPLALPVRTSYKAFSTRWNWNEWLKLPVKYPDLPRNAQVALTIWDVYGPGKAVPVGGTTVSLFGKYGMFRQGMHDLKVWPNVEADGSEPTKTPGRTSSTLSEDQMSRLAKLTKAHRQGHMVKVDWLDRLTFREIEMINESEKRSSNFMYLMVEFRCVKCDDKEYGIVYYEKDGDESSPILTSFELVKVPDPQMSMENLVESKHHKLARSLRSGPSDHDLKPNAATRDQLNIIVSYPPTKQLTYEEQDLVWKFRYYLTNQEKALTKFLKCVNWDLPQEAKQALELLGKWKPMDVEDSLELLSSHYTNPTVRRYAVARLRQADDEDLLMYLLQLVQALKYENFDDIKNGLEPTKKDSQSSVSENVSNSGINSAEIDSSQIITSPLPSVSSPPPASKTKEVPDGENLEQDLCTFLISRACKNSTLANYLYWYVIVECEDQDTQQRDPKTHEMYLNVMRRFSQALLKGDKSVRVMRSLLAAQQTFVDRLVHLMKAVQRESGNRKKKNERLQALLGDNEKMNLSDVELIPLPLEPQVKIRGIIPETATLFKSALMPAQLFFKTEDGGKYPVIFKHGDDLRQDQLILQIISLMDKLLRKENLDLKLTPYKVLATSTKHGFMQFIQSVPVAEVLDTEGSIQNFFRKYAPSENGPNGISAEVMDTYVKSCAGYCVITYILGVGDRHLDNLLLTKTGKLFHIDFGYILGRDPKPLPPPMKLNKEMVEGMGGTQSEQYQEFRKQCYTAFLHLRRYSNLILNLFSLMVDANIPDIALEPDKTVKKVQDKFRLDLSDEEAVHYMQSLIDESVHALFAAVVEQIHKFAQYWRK
For test [15] the target is unchanged. Kind of test: Inhibition of Vps34 in human U2OS cells expressing GFP-2xFYVEHrs assessed as reduction in PtdIns(3)P level in endosome at 0.5 uM incubated for 1 hr by Alexa Fluor 488 staining based fluorescence microscopic analysis relative to control. An outline of the steps:
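U2OS clone with low stable expression of lentiviral GFP–2×FYVEHrs; 1 h inhibitor exposure. Permeabilized by a freeze–thaw in liquid nitrogen, then fixed in 4% paraformaldehyde, stained with anti-GFP plus Alexa Fluor 488 secondary and DAPI. Ten random fields of 20–25 cells each; fluorescence per cell (field total/cell count) expressed relative to DMSO, mean±S.D.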

Test [16] deals with U2OS. Kind of test: Inhibition of PI3K in human U2OS cells expressing FLAG-tagged SGK3 assessed as reduction in PRAS40 phosphorylation T246 residues at 0.5 uM 1 hr by immunoblot analysis. Type of test: cell-based. The essentials:
as §1

Test [17] deals with U2OS. Kind of test: Inhibition of PI3K in human U2OS cells expressing FLAG-tagged SGK3 assessed as reduction in 4EBP1 phosphorylation S65 residues at 0.5 uM 1 hr by immunoblot analysis. Format: cell-based. The essentials: as §1
Test [18] deals with U2OS. Kind of test: Inhibition of PI3K in human U2OS cells expressing FLAG-tagged SGK3 assessed as reduction in SGK3 phosphorylation at S486 residues 0.5 uM after 1 to 2 mins by immunoblot analysis. Type of test: cell-based. The following applies: time 1-2 min.
The subject of test [19] is U2OS. Kind of test: Inhibition of PI3K in human U2OS cells expressing FLAG-tagged SGK3 assessed as reduction in AKT phosphorylation S473 residues at 0.5 uM 1 hr by immunoblot analysis. Format: cell-based. An outline of the steps: as §1
For test [20], the system named is U2OS. Kind of test: Inhibition of PI3K in human U2OS cells expressing FLAG-tagged SGK3 assessed as reduction in AKT phosphorylation T308 residues at 0.5 uM 1 hr by immunoblot analysis. Type of test: cell-based. An outline of the steps:
as §1

The test system of test [21] is U2OS. Kind of test: Inhibition of PI3K in human U2OS cells expressing GFP-PHAkt1 assessed as reduction in IGF-stimulated PtdIns(3,4,5)P3/PtdIns(3,4)P2 level in endosome at 0.5 uM pre incubated for 1 hr followed by IGF stimulation and measured after 15 mins by Alexa Fluor 488 staining based fluorescence microscopic analysis. Format: subcellular. The following applies: time 1.25 hrs.

In test [22] the test system is U2OS. Kind of test: Inhibition of PI3K in human U2OS cells expressing FLAG-tagged SGK3 assessed as reduction in NDRG1 phosphorylation at T346 residues at 0.5 uM 1 hr by immunoblot analysis. Format: cell-based.
Test [23] has as its target Serine/threonine-protein kinase mTOR (Homo sapiens) (UniProt P42345). Kind of test: Inhibition of mTOR in human U2OS cells expressing FLAG-tagged SGK3 assessed as reduction in 4EBP1 phosphorylation S65 residues at 0.1 uM 1 hr by immunoblot analysis. Format: cell-based. The essentials:
(§3)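 Doxycycline-induced FLAG-SGK3 U2OS Flp-In cells exposed to 0.1 μM mTOR inhibitor for 1 h. Clarified lysates immunoblotted for 4EBP1 phosphosites (Thr37/Thr46, Ser65), ECL film detection.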

Test [24] shares this target. Kind of test: Inhibition of mTOR in human U2OS cells expressing FLAG-tagged SGK3 assessed as reduction in 4EBP1 phosphorylation T37/T46 residues at 0.1 uM 1 hr by immunoblot analysis. Format: cell-based. The essentials: as §3

For the compound `Nc1cc(C(F)(F)F)c(-c2cc(N3CCOCC3)nc(N3CCOCC3)n2)cn1`, the inhibition result with U2OS [1], in the test on U2OS [4] and with U2OS [5] was “Active” each time. Moreover, the inhibition entry in the test with U2OS [2] and in the test with U2OS [3] was “inactive” each time.

As to `CNc1nc(-c2ccc3c(N)n[nH]c3c2)cc(N2C[C@@H](C(=O)NC3CCCCC3)CC[C@H]2C)n1`, the inhibition result in test [6], in test [7] and in test [8] was “Active” in each case.

`CS(=O)(=O)N1CCN(Cc2cc3nc(-c4cccc5[nH]ncc45)nc(N4CCOCC4)c3s2)CC1`: the inhibition entry in the test on U2OS [9], with U2OS [10], in the test with U2OS [12], in the test with U2OS [13], with U2OS [16] and with U2OS [18] was “Active” each time. The inhibition result in the test with U2OS [19], in the test on U2OS [20], with U2OS [21] and with U2OS [22] was “Active” each time. Besides, the inhibition entry (with U2OS [11]; in test [14]; in test [15]; with U2OS [17]) was “inactive” in each case.

Consider `COc1ccc(-c2ccc3c(N4CCOC[C@@H]4C)nc(N4CCOC[C@@H]4C)nc3n2)cc1CO`, for which the inhibition entry in test [23] and in [24] was “Active” in each case.
